Assay results from PubChem BioAssay AID2833 (NMMLSC, 2010).
Activity calls are given as the source filed them.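 How the source made its calls: active means toxic dose over reversal dose above 10, when toxic dose is under 15 µM; inactive means the rest.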

System: Jurkat/DNR viability with daunorubicin, trypan blue, 3 d
Test: daunorubicin chemosensitization of ABCB1-expressing cells, SAR follow-up, cell-based, Jurkat/DNR, trypan blue viability, one SAR set (AID 2833)
Conditions: for CC50: measured here: toxicity without chemotherapeutic (TD50)
Summary of the method: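 Material: Jurkat/DNR resistant cells | Quantity: 100,000 cells per mL | Also added: Daunorubicin at a constant, fixed level throughout exposure | Doses: Test compound series spanning 1–100 µM, three logs | Timing: 3-day compound exposure with daunorubicin | Measured by: Trypan blue exclusion, cell counts by light microscopy | Read-out: CR50 from viability curve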

Row | SMILES | EC50 | CC50
1 | CCN(CC)P(=O)(Nc1cccc(C(F)(F)F)c1)c1ccc(N(C)C)cc1NC(=O)c1ccco1 (stereo not given) | 4.72 µM (inactive) | 4.54 µM
2 | Cc1cc(C)c(C#N)c(SCc2c(F)cccc2[N+](=O)[O-])n1 | 29.4 µM (inactive) | 3.05 µM
3 | CCOC(=O)c1cccc(NC(=O)c2cnc3ccccc3n2)c1 | 13.3 µM (inactive) | 15 µM
4 | O=[N+]([O-])c1ccccc1-c1nc(-c2ccc(Br)o2)no1 | 14.6 µM (inactive) | 14.6 µM
5 | COc1ccc(/C=N/NC(=O)c2cccnc2)cc1CN1CCN(c2ccc(F)cc2)CC1 | 17.5 µM (inactive) | 24.1 µM
6 | CNc1nc2cc([N+](=O)[O-])c([N+](=O)[O-])cc2nc1NC | 15.2 µM (inactive) | 6.2 µM
7 | COc1ccc(-c2nn(-c3ccccc3)cc2/C=C/C(=O)N2CCN(c3ccccn3)CC2)cc1 | 9.9 µM (inactive) | 15.2 µM
8 | CCOC(=O)c1c(NC(=O)CSc2ncccn2)sc2c1CCN(Cc1ccccc1)C2 | 8.81 µM (inactive) | 5.1 µM
9 | CC1=NN(c2ccc([N+](=O)[O-])cc2)C(=O)/C1=C/N(C)C | 34.5 µM (inactive) | 34.5 µM
10 | COC(=O)c1ccc(C(C(=O)NC2CCCCC2)N(Cc2ccccc2)C(=O)Cc2cccs2)cc1 (stereo not given) | 10.3 µM (inactive) | 8.81 µM
11 | O=[N+]([O-])c1ccc(Nc2nc(Cl)nc(NCCO)n2)cc1 | 9.67 µM (inactive) | 12.8 µM
12 | N#Cc1ccc(-c2ccc(OCC(=O)NCCc3ccccc3)cc2)cc1 | 43.8 µM (inactive) | 21.4 µM
13 | CCCCN(C)C1=CC2=CC(=C(C#N)C#N)CCC2CC1 (stereo not given) | 12.5 µM (inactive) | 15.2 µM
14 | CCCCn1c(O)c(N=Nc2ccccn2)c2ccccc21 | 13.3 µM (inactive) | 13.3 µM
15 | Cc1nc2cc(-c3cccc(F)c3)nn2c(N2CCN(C(=O)c3ccco3)CC2)c1C | 1.18 µM | > 100 µM
